According to ChEMBL document CHEMBL1145814, “Antiretroviral activity of semisynthetic derivatives of glycopeptide antibiotics” (J Med Chem, 2003):
Values after ≈ are worked out from the molar mass of the structure shown. Values joined by “and” are separate entries in the source; they are usually repeats but may differ in a detail not shown here. Identical values can stand only once.

Tests used:
[1] = organism: Mus musculus; assay: Minimal inhibitory concentration required to cause a microscopic detectable alteration of C3H/3T3 embryo murine fibroblast cell morphology; format: functional
Method in brief: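 Uninfected C3H/3T3 murine embryo fibroblast cultures were exposed to test compound and checked microscopically for changes in cell morphology. The MIC is the concentration causing a microscopically detectable alteration of morphology.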

[2] = tested on: L1210; assay: Inhibitory concentration of compound against proliferation of murine lukemia cells L1210 was determined; format: functional, cell-based; details: Mus musculus
Method in brief: (§1)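 (5–7.5) × 10^4 cells per well were incubated with test compound at 37 °C in a humidified CO2 atmosphere. L1210 murine leukemia cells grew for 48 h, and CEM and Molt4/clone 8 human lymphocytes grew for 72 h. Cells were then counted with a Coulter counter. IC50 is the concentration inhibiting proliferation by 50%.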

[3] = organism: Mus musculus; assay: Effective concentration of compound required to protect C3H/3T3 embryo murine fibroblasts against the MSV induced transformation; format: functional, organism-based; details: Mus musculus, C3H/3T3
Method in brief: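 Monolayer murine embryo fibroblast C3H/3T3 cultures were infected with Moloney murine sarcoma virus at 75 focus-forming units and cultured with test compound. Transformation was examined microscopically on day 6 postinfection. EC50 is the concentration protecting cells against MSV-induced transformation by 50%.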

[4] = tested on: Human immunodeficiency virus 2; assay: Concentration required to protect human T-lymphocytic cells against the cytopathogenicity of HIV-2; format: functional, organism-based
[5] = tested on: CCRF-CEM; assay: Inhibitory concentration against proliferation of human T-lymphocytic (CEM) cells; format: functional, cell-based; method in brief: as §1
[6] = tested on: Human immunodeficiency virus 1; assay: Effective concentration of compound required to protect human T-lymphocytic cells against the cytopathogenicity of HIV-1; format: functional, organism-based
[7] = tested on: MOLT-4; assay: Inhibitory concentration of compound against proliferation of human T-lymphocytic cells MOLT-4/C8 was determined; format: functional, cell-based; method in brief: as §1

Structure (SMILES)	MIC [1] [µM]	IC50 [2] [µM]	EC50 [3] [µM]	EC50 [4]	IC50 ([5]; Homo sapiens, CCRF-CEM) [µM]	IC50 ([5]; ccrf-cem) [µM]	EC50 [6]	IC50 [7] [µM]	EC50 ([4]; Human immunodeficiency virus 2) [µM]	EC50 ([6]; Human immunodeficiency virus 1) [µM]
CCCCc1ccc(CN2CCN(Cc3c(O)cc4c(c3O)-c3cc(ccc3O)C3NC(=O)C5NC(=O)C6NC(=O)C(Cc7ccc(c(Cl)c7)Oc7cc5cc(c7O)Oc5ccc(cc5Cl)C(O)C(NC3=O)C(=O)N[C@H]4C(=O)NC)NC(=O)C(N)c3ccc(O)c(c3)Oc3cc(O)cc6c3)CC2)cc1 (stereo partly specified)	> 20	61	3.6	3 µM and 6.3 µM	> 500	> 250	1.7 µM and 3.5 µM	> 500		
CCCCCCCCCCNC(=O)[C@H]1NC(=O)[C@H]2NC(=O)[C@H](NC(=O)[C@@H]3NC(=O)[C@H](CC(N)=O)NC(=O)[C@H](NC(=O)[C@@H](CC(C)C)NC)[C@H](O)c4ccc(c(Cl)c4)Oc4cc3cc(c4O[C@@H]3O[C@H](CO)[C@@H](O)[C@H](O)[C@H]3O[C@H]3C[C@](C)(N)C(O)[C@H](C)O3)Oc3ccc(cc3Cl)[C@H]2O)c2ccc(O)c(c2)-c2c(O)cc(O)cc21 (stereo partly specified)	20 (≈ 31.8 µg/mL)	30	> 4		30			> 10	> 10	> 10
COC(=O)[C@H]1NC(=O)C2NC(=O)C(NC(=O)[C@@H]3NC(=O)[C@H]4NC(=O)[C@H](NC(=O)[C@H](N)c5ccc(O)c(c5)Oc5cc4cc(O)c5C)[C@H](O)c4ccc(cc4)Oc4cc3cc(c4OC3OC(CO[C@H]4O[C@H](C)[C@@H](O)[C@@H](O)[C@@H]4O)C(O)C(O)C3OC3OC(CO)C(O)C(O)C3OC3OCC(O)C(O)C3O)Oc3ccc(cc3)[C@H]2O[C@@H]2C[C@@H](N)[C@@H](O)[C@@H](C)O2)c2ccc(O)c(c2)-c2c(O[C@@H]3O[C@H](CO)[C@@H](O)[C@@H](O)[C@@H]3O)cc(O)cc21 (stereo partly specified)	> 100	> 500	> 100		> 500			> 500	> 250	> 250
CN[C@@H](CC(C)C)C(=O)NC1C(=O)N[C@@H](CC(N)=O)C(=O)NC2C(=O)NC3C(=O)NC(C(=O)N[C@@H](C(=O)O)c4cc(O)cc(O)c4-c4cc3ccc4O)C(O)c3ccc(cc3)Oc3cc2cc(c3O)Oc2ccc(cc2Cl)C1O (stereo partly specified)	> 100	> 500	> 100		> 500			> 500	> 250	50
NC1Cc2ccc(c(Cl)c2)Oc2cc3cc(c2O)Oc2ccc(cc2Cl)C(O)C2NC(=O)C(NC(=O)C3NC(=O)C(c3cc(O)cc(Oc4cc(C5NC(=S)N(c6ccccc6)C5=O)ccc4O)c3)NC1=O)c1ccc(O)c(c1)-c1c(cc(O)c(CNC3C4CC5CC(C4)CC3C5)c1O)[C@H](C(=O)O)NC2=O (stereo partly specified)	> 100	73	2.9		242			> 250	17	13
CNC(=O)[C@@H]1NC(=O)C2NC(=O)C(NC(=O)C3NC(=O)C4NC(=O)C(Cc5ccc(c(Cl)c5)Oc5cc3cc(c5O)Oc3ccc(cc3Cl)C2O)NC(=O)C(N)c2ccc(O)c(c2)Oc2cc(O)cc4c2)c2ccc(O)c(c2)-c2c1cc(O)c(CNC1C3CC4CC(C3)CC1C4)c2O (stereo partly specified)	> 20	212	9.5		> 250			> 250	17	5
CNC1C(=O)NC2Cc3ccc(cc3)Oc3cc4cc(c3O)Oc3ccc(cc3Cl)C(O)C3NC(=O)C(NC(=O)C4NC(=O)C(NC2=O)c2cc(cc(O)c2Cl)Oc2cc1ccc2O)c1ccc(O)c(c1)-c1c(O)cc(O)cc1[C@H](C(=O)O)NC3=O (stereo partly specified)	> 100	> 500	82		> 500			> 500	> 50	40
CN[C@H](CC(C)C)C(=O)N[C@H]1C(=O)N[C@@H](CC(N)=O)C(=O)N[C@H]2C(=O)N[C@H]3C(=O)N[C@H](C(=O)N[C@H](C(=O)NCc4ccc(-c5ccc(Cl)cc5)cc4)c4cc(O)cc(O)c4-c4cc3ccc4O)[C@H](O[C@H]3C[C@](C)(N)[C@@H](O)[C@H](C)O3)c3ccc(cc3)Oc3cc2cc(c3O[C@@H]2O[C@H](CO)[C@@H](O)[C@H](O)[C@H]2O[C@H]2C[C@](C)(N)[C@@H](O)[C@H](C)O2)Oc2ccc(cc2Cl)[C@H]1O	4 (≈ 7.03 µg/mL)	15	> 0.8		8.6			7.7	> 10	> 10
CN(C)CCCNC(=O)[C@@H]1NC(=O)C2NC(=O)C(NC(=O)C3NC(=O)C4NC(=O)C(Cc5ccc(c(Cl)c5)Oc5cc3cc(c5O)Oc3ccc(cc3Cl)C2O)NC(=O)C(N)c2ccc(O)c(c2)Oc2cc(O)cc4c2)c2ccc(O)c(c2)-c2c1cc(O)c(CNC1C3CC4CC(C3)CC1C4)c2O (stereo partly specified)	20 (≈ 28.9 µg/mL)	> 500	12	8 µM and 22 µM	> 500	> 250	4 µM	> 500		2.5
